According to ChEMBL document CHEMBL1141057, “Synthesis and antibacterial activity of a novel series of DNA gyrase inhibitors: 5-[(E)-2-arylvinyl]pyrazoles” (Bioorg Med Chem Lett, 2005):
Values after ≈ are worked out from the molar mass of the structure shown.

Key:
[1] = test system: Escherichia coli; assay: Minimal inhibitory concentration against Escherichia coli NIHJ JC-2; susceptible strain; assay type: functional
Outline: (§1)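 MIC determined by the microdilution method.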

[2] = test system: Staphylococcus aureus; assay: Minimal inhibitory concentration against Staphylococcus aureus FDA 209P; susceptible strain; assay type: functional
Outline: (§2)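 MIC determined by the microdilution method against Gram-positive strains, including a susceptible strain and a multidrug-resistant S. aureus strain.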

[3] = test system: Staphylococcus aureus; assay: Minimal inhibitory concentration against Staphylococcus aureus KMP9; multidrug resistant strain; assay type: functional; outline: as §2
[4] = test system: Escherichia coli; assay: Minimal inhibitory concentration against Escherichia coli W3110 delta acrA; A multidrug efflux pump mutant; assay type: functional; outline: as §1
[5] = test system: Streptococcus pneumoniae; assay: Minimal inhibitory concentration against Streptococcus pneumoniae KT2524 (PRSP); sparfloxacin, clarithromycin, ampicillin resistant strain; assay type: functional
[6] = test system: Enterococcus faecium; assay: Minimal inhibitory concentration against Enterococcus faecium KU1778 (VRE); sparfloxacin, clarithromycin, ampicillin, vancomycin resistant strain; assay type: functional
[7] = test system: Staphylococcus aureus; assay: Minimal inhibitory concentration against Staphylococcus aureus FDA 209P(MSSA); susceptible strain; assay type: functional
[8] = test system: Enterococcus faecium; assay: Minimal inhibitory concentration against Enterococcus faecium ATCC 19434 (VSE); susceptible strain; assay type: functional
[9] = test system: Streptococcus pneumoniae; assay: Minimal inhibitory concentration against Streptococcus pneumoniae ATCC 49619 (PSSP); susceptible strain; assay type: functional
[10] = test system: Staphylococcus aureus; assay: Minimal inhibitory concentration against Staphylococcus aureus KMP9 (MRSA); sparfloxacin, clarithromycin, ampicillin resistant strain; assay type: functional
[11] = target: DNA gyrase (Escherichia coli, UniProt P0AES4+P0AES6); assay: Inhibitory activity against supercoiling activity of DNA gyrase isolated from Escherichia coli; assay type: protein-complex assay
[12] = target: T1, DNA topoisomerase 4 subunit A (Escherichia coli K-12, UniProt P0AFI2); assay: Inhibitory activity against decatenation of DNA topoisomerase IV isolated from Escherichia coli
T1 sequence (P0AFI2 whole entry): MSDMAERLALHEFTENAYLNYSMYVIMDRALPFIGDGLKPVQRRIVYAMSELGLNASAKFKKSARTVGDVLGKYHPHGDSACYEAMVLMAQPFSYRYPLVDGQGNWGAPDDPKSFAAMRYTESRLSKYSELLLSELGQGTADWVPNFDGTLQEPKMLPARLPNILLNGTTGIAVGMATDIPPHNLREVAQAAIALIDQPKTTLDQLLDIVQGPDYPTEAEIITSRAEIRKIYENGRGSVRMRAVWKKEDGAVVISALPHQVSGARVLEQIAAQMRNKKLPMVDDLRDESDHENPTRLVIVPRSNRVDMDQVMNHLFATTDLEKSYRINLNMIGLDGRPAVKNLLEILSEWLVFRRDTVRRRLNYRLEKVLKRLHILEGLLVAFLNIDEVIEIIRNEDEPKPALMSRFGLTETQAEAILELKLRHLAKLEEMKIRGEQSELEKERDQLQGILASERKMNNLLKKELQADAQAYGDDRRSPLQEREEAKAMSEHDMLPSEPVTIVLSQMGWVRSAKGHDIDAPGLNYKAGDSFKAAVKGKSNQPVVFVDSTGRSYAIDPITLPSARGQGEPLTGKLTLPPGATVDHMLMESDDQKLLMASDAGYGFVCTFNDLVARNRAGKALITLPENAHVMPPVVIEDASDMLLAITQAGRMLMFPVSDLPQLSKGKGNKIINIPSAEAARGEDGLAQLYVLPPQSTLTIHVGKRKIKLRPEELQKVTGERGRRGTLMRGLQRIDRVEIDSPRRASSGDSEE

[13] = test system: Staphylococcus aureus; assay: 4 Minimal inhibitory concentration against Staphylococcus aureus KMP9; multidrug resistant strain; assay type: functional; outline: as §2

| SMILES | MIC [1] [µg/mL] | MIC [2] [µg/mL] | MIC [3] [µg/mL] | MIC [4] [µg/mL] | MIC [5] [µg/mL] | MIC [6] [µg/mL] | MIC [7] [µg/mL] | MIC [8] [µg/mL] | MIC [9] [µg/mL] | MIC [10] [µg/mL] | IC50 [11] [µM] | IC50 [12] [µM] | MIC [13] [µg/mL] |
| --- | --- | --- | --- | --- | --- | --- | --- | --- | --- | --- | --- | --- | --- |
| Clc1ccc(/C=C/c2cc(C3CCNCC3)[nH]n2)cc1Cl | 8 (≈ 24.8 µM) | 4 (≈ 12.4 µM) | 4 (≈ 12.4 µM) | 4 (≈ 12.4 µM) | – | – | – | – | – | – | – | – | – |
| Clc1cccc(Cl)c1CCc1cc(C2CCNCC2)[nH]n1 | 128 (≈ 395 µM) | 32 (≈ 98.7 µM) | 64 (≈ 197 µM) | 64 (≈ 197 µM) | – | – | – | – | – | – | – | – | – |
| Clc1cccc(-n2nc(C3CCNCC3)cc2CCc2c(Cl)cccc2Cl)c1 | > 128 | 32 (≈ 73.6 µM) | 32 (≈ 73.6 µM) | 16 (≈ 36.8 µM) | – | – | – | – | – | – | – | – | – |
| Clc1cccc(-n2nc(C3CCNCC3)cc2CCc2c[nH]c3ccc(Cl)cc23)c1 | 64 (≈ 146 µM) | 16 (≈ 36.4 µM) | 16 (≈ 36.4 µM) | 16 (≈ 36.4 µM) | 8 (≈ 18.2 µM) | 16 (≈ 36.4 µM) | 16 (≈ 36.4 µM) | 16 (≈ 36.4 µM) | 16 (≈ 36.4 µM) | 16 (≈ 36.4 µM) | – | – | – |
| Clc1ccc(COc2ccc(/C=C/c3cc(C4CCNCC4)[nH]n3)cc2)cc1Cl | 4 (≈ 9.34 µM) | 2 (≈ 4.67 µM) | 2 (≈ 4.67 µM) | 2 (≈ 4.67 µM) | 1 (≈ 2.33 µM) | 1 (≈ 2.33 µM) | 2 (≈ 4.67 µM) | 2 (≈ 4.67 µM) | 2 (≈ 4.67 µM) | 2 (≈ 4.67 µM) | 32.4 | 64.9 | – |
| Clc1cccc(-n2nc(C3CCNCC3)cc2/C=C/c2ccc(OCc3ccc(Cl)c(Cl)c3)cc2)c1 | 32 (≈ 59.4 µM) | 2 (≈ 3.71 µM) | 4 (≈ 7.42 µM) | 4 (≈ 7.42 µM) | – | – | – | – | – | – | – | – | – |
| Clc1cccc(-n2nc(C3CCNCC3)cc2/C=C/c2cc3cc(Cl)ccc3[nH]2)c1 | 16 (≈ 36.6 µM) | 2 (≈ 4.57 µM) | 4 (≈ 9.15 µM) | 4 (≈ 9.15 µM) | – | – | – | – | – | – | – | – | – |
| Clc1cccc(Cl)c1/C=C/c1cc(C2CCNCC2)[nH]n1 | > 128 | 128 (≈ 397 µM) | > 128 | > 128 | – | – | – | – | – | – | – | – | – |
| Clc1cccc(-n2nc(C3CCNCC3)cc2/C=C/c2c(Cl)cccc2Cl)c1 | 64 (≈ 148 µM) | 4 (≈ 9.24 µM) | 4 (≈ 9.24 µM) | 4 (≈ 9.24 µM) | 4 (≈ 9.24 µM) | 8 (≈ 18.5 µM) | 4 (≈ 9.24 µM) | 8 (≈ 18.5 µM) | 4 (≈ 9.24 µM) | 4 (≈ 9.24 µM) | – | – | – |
| Clc1cccc(-n2nc(C3CCNCC3)cc2/C=C/c2ccc(Cl)c(Cl)c2)c1 | 16 (≈ 37 µM) | 8 (≈ 18.5 µM) | – | 4 (≈ 9.24 µM) | – | – | – | – | – | – | – | – | 4 (≈ 9.24 µM) |
| Clc1cccc(-n2nc(C3CCNCC3)cc2/C=C/c2c[nH]c3ccc(Cl)cc23)c1 | 8 (≈ 18.3 µM) | 1 (≈ 2.29 µM) | 1 (≈ 2.29 µM) | 4 (≈ 9.15 µM) | 2 (≈ 4.57 µM) | 2 (≈ 4.57 µM) | 1 (≈ 2.29 µM) | 2 (≈ 4.57 µM) | 2 (≈ 4.57 µM) | 1 (≈ 2.29 µM) | 18.3 | 31.8 | – |
| Cn1cc(/C=C/c2cc(C3CCNCC3)nn2-c2cccc(Cl)c2)c2cc(Cl)ccc21 | > 128 | 2 (≈ 4.43 µM) | 2 (≈ 4.43 µM) | 4 (≈ 8.86 µM) | 1 (≈ 2.22 µM) | 1 (≈ 2.22 µM) | 2 (≈ 4.43 µM) | 2 (≈ 4.43 µM) | 1 (≈ 2.22 µM) | 2 (≈ 4.43 µM) | – | 35.4 | – |
